# Bioassay records: PubChem, several laboratories
# TPT1 inhibitor: blocks Candida albicans tRNA 2'-phosphotransferase; 0.81% of 300,000 active; AID 1962; inhibition, % at 5 µM; recombinant caTPT1, FP RNA substrate dephosphorylation;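 active = inhibition above the mean of all tested compounds plus 3 SD, set per screening campaign, cut at about 24% in these data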;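 note: plate controls were DMSO alone for no effect and ferristatin control at 100 nM for full effect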
# CSN deneddyl inh: inhibitors of human CSN-mediated cullin deneddylation; Q92905; Purified CSN, SCF-Nedd8-OG deneddylation, fluorescence polarization; inhibition, % at 12.5 µM; 0.38% of 360,000 active; AID 651999;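 active = pattern-corrected inhibition above about 35%, with an unprinted fluorescence ratio check between 0.5 and 1.5, limit read from the data, passing the limit was not always enough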;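 note: 0% = enzyme with substrate and 100% = substrate without enzyme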
# Target sequence (Q92905 whole entry, looked up, one chain of several): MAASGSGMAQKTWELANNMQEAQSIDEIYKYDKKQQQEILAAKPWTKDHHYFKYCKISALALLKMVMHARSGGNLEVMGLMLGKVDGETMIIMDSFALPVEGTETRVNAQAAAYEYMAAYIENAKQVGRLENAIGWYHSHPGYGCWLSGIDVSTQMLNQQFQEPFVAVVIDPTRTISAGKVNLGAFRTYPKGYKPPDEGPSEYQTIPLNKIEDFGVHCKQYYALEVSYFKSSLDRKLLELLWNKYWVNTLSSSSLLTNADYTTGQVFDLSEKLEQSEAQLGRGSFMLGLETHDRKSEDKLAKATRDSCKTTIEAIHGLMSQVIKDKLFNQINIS
#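 Assay system: purified human Csn5 enzyme expressed in HEK293T cells; measure: % inhibition; also added: SCFSkp2-Nedd8OG substrate at 10 nM final; technique: fluorescence polarization; times: reaction 90 min, room temperature; medium: Tris buffer pH 7.5, NaCl, DTT, Tween-20, trehalose, ovalbumin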
# Myeloid diff MLP: promotes myeloid progenitor differentiation; ER-HoxA9 myeloid progenitors, lysozyme-GFP differentiation, flow cytometry; calls only at 10 µM; 1% of 360,000 active; AID 624256;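 active = normalized GFP-positive differentiation at or above the plate's own cutoff, the solvent-only control mean plus 3 SD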;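 note: cells exposed to compound for four days before flow analysis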
# HNF4A DNA FP: change in binding of human HNF4 alpha to DNA; P41235; HNF4a-FITC DNA binding, fluorescence polarization, 1 h; activity change, % at 10 µM; 0.3% of 360,000 active; in the data active = activity change above about 30%, passing the limit was not always enough
# Rpn11 block: Rpn11 (human) deubiquitinase inhibition. O00487. human 26S proteasome, Ub4-pepOG fluorescence polarization; 20S core pre-blocked with epoxomicin. 0.59% of 360,000 active. inhibition, % at 20 µM;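 active = inhibition at 20 µM, scaled to each plate's controls, above about 33%, limit read from the data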
# Target sequence (O00487 whole entry, looked up): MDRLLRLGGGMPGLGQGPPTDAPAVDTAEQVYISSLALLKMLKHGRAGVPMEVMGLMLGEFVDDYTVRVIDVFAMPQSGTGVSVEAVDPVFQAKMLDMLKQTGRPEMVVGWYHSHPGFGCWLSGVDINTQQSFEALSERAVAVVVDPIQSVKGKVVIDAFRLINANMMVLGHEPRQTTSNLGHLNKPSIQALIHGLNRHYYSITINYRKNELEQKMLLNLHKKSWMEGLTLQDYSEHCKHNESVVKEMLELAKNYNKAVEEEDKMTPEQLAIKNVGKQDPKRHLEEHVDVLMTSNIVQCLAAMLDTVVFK
# Myeloid diff: promotes myeloid progenitor differentiation; shares compounds with Myeloid diff MLP; AID 651706; calls only; ER-HoxA9 myeloid progenitors, GFP/Mac1 double-positive flow; 2% of 2,300 active;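 active = share of green or green-and-red cells above 9 and 9% in run 1 or 4 and 3% in run 2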
# GFP autofluor: compound fluorescence in myeloid differentiation counter-screen. AID 651707. ER-HoxA9 myeloid progenitors, no estrogen, GFP autofluorescence flow cytometry; vehicle wells 0%, positive control 100%. shares compounds with Myeloid diff MLP. 7.4% of 2,300 active. fluorescence response, % (concentration not given with the values);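 active = over 5% cells positive for green fluorescent reporter, or over 2% positive for both it and APC stain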;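 note: range taken on the double positive population between DMSO and positive control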
# Starred values were filed as active, the others as inactive; i = inactive; ? = inconclusive; nt = no result given; + = active, no number; ! = not confirmed by another sample. Most compounds without a hit are left out; they make up all but 2.3% or so of the library.
SMILES,TPT1 inhibitor,CSN deneddyl inh,Myeloid diff MLP,HNF4A DNA FP,Rpn11 block,Myeloid diff,GFP autofluor
O=C(NCC(c1cccs1)N1CCOCC1)c1ccc(OCc2ccccc2)cc1 (stereo not drawn),nt,0.1,+,0.0,-3.5,i,0.0
CCn1c(=O)c(=O)n(CC)c2cc(S(=O)(=O)Nc3cccc(OC)c3)ccc21,0.3,0.1,+,-0.8,-0.8,i,0.0
Cc1ccccc1NC(=S)Nc1ccccn1,-0.3,3.6,i,0.3,2.7,i,0.6
Cc1cc(C)cc(NC(=O)CCN2CCCC2)c1,-0.1,-0.8,+,-2.2,2.9,i,0.0
Cc1ccc(C(=O)C[n+]2ccccc2)cc1,nt,-3.6,i,2.9,-57.0,nt,nt
CCC1=C(OC(=O)N(CC)CC)N2C(=O)OC(=NCC3CC3)[C@]2(Cc2ccccc2)[C@H]2C1=CC[C@H]1C(=O)N(c3ccccc3)C(=O)[C@H]12,-2.5,0.1,i,2.0,-2.8,nt,nt
CCCCCn1nc(-c2ccccc2)c2nc3ccccc3nc21,2.8,-73.2,+,-77.5,-118.0,i,82.0*
CCOC(=O)C1CCN(Cc2cc(C(C)C)c(O)c(C(C)C)c2)CC1,0.5,-14.2,+,0.7,-1.3,i,1.4
Cc1ccc2c3c(cccc13)-c1ccccc1C2=O,-5.0,-5.6,i,-39.2,-52.0,nt,nt
COc1ccc2c3c([nH]c2c1)[C@H]1C[C@H]2[C@H](C[C@@H](O)[C@H](OC)[C@H]2C(=O)O)CN1CC3,0.1,0.3,i,-3.1,-4.2,nt,nt
COc1ccc(N2CCN(C(=O)CSc3nnc(CNc4ccccc4)o3)CC2)cc1,2.5,-4.5,i,4.7,8.9,i,0.7
O=C(Cn1c2ccccc2c2nc3n(c(=O)c21)CCS3)Nc1ccccc1C(F)(F)F,0.4,-2.5,i,-1.4,4.3,nt,nt
NNC(=O)c1[nH]c2ccc(Cl)cc2c1-c1ccccc1,-5.9,-1.1,i,1.2,-9.9,i,1.6
C=C1[C@@H](OC(C)=O)C=C[C@@]2(C)C=CC(=O)[C@@](C)(OC(C)=O)[C@@H]2[C@@H](OC(C)=O)[C@]2(O)[C@@H](C)C(=O)O[C@H]2[C@H]1Cl,nt,1.9,i,1.2,-0.8,nt,nt
CCN(Cc1ccccc1)C(=O)C1CCN(C/C(C)=C/c2ccccc2)CC1,0.2,-3.5,i,-0.4,2.3,i,0.3
O=C(Cc1cccs1)Nc1ccc(-c2nnc(-c3ccccc3)o2)cc1,0.7,6.9,i,-8.5,-1.4,nt,nt
O=C(O)c1cccc(S(=O)(=O)NCC2COc3ccccc3O2)c1 (stereo not drawn),nt,-0.8,i,5.6,5.2,i,1.1
Cc1ccc(-n2nc(-c3ccccc3)cc2Nc2ccccc2N)cc1,-0.4,-6.0,i,-1.7,-6.5,nt,nt
COc1ccccc1CN(Cc1nc2ccccc2c(=O)[nH]1)C(=O)Nc1ccc(C)cc1,-1.5,5.9,i,-3.2,2.2,+,0.0
Cc1ccc(O)c(NC(=O)CSc2ccc(Cl)cc2)c1,-2.9,-0.6,i,0.1,-1.1,i,0.4
COc1cc2oc(=O)cc(-c3ccc(-c4ccc(C#N)cc4)cc3)c2c(OC)c1OC,nt,-4.8,i,-1.3,-2.0,i,0.0
Cc1ccc2nsnc2c1NC(=O)c1ccc(-c2cc(Cl)ccc2Cl)o1,1.2,12.0,i,3.8,20.9,nt,nt
Clc1ccc(Cn2ncc3c(N4CCN(c5ccccc5)CC4)ncnc32)cc1,nt,2.4,+,0.7,2.0,+,0.0
CC1CCCCC1NC(=O)CSc1nc2ccccc2c(=O)n1Cc1ccco1 (stereo not drawn),1.9,0.0,+,-1.3,-1.7,i,0.3
CC1CC(C)CN(CCCNC(=O)C2CCC(=O)N2C2CCCC2)C1 (stereo not drawn),-1.5,2.0,i,-3.9,-6.6,i,0.4
SMILES,TPT1 inhibitor,CSN deneddyl inh,Myeloid diff MLP,HNF4A DNA FP,Rpn11 block,Myeloid diff,GFP autofluor
COc1ccc(CN2C(=O)CCCC2(C)c2nc3ccccc3[nH]2)cc1 (stereo not drawn),nt,-6.7,i,1.7,nt,nt,nt
COc1ccccc1N1C(=O)c2cccc3c(Cl)ccc(c23)C1=O,2.5,-2.9,i,1.3,-2.9,i,0.0
O=S(=O)(NCc1ccco1)c1ccc2c(c1)Cc1ccccc1-2,3.3,0.4,i,3.0,-7.3,i,0.0
OCCN(CCO)CC(O)Cn1c2ccccc2c2ccccc21 (stereo not drawn),0.7,1.1,i,7.5,1.2,nt,nt
Cc1ccc(C(=O)Nc2nc(-c3ccco3)c(-c3ccco3)s2)o1,nt,41.8,i,-5.5,4.9,nt,nt
Clc1ccc(-n2cc(-c3ccc(Br)cc3)[n+]3c2CCCCC3)cc1,0.2,0.9,i,-1.5,-3.4,nt,nt
O=C(NCCCN1CCOCC1)C(=O)NCC1OCCN1S(=O)(=O)c1ccc(Cl)cc1 (stereo not drawn),nt,-2.6,i,-0.3,2.7,nt,nt
c1ccc(-n2cc(CN3CCC(N4CCOCC4)CC3)c(-c3ccc4c(c3)OCO4)n2)cc1,-1.7,-11.3,+,-2.2,-6.9,i,0.5
CC1(C)NC(=O)N(CC(=O)N2CCN(S(=O)(=O)c3ccccc3C(F)(F)F)CC2)C1=O,nt,-0.1,i,-1.7,-0.6,nt,nt
CCC(=O)c1cn(CC(=O)Nc2ccccc2Cl)c2ccccc12,-0.5,-3.1,+,-1.9,6.3,i,2.1*
COc1ccc(-c2sc3cc(OC)c(OC)cc3c2-c2ccc(O)cc2)cc1,nt,4.9,i,2.4,3.0,i,0.3
O=[N+]([O-])c1ccc(/C=N/N=C/c2ccc([N+](=O)[O-])o2)o1,nt,-4.1,?,-15.3,-21.1,nt,nt
C#CCNC(=O)C[C@@H]1C[C@@]2(C(=O)OC)CC(C)(C)CC=C2N(CCCCCCCC)C1=O,nt,-2.9,i,6.1,nt,nt,nt
COc1ccc(/C=C2\CCC(C3CCCC3)C2=O)c(OC)c1 (stereo not drawn),1.6,3.3,i,1.1,7.2,nt,nt
CCN(CC(=O)Nc1ccccc1C(F)(F)F)C(=O)c1oc2ccc(OC)cc2c1C,0.4,1.7,i,4.8,0.6,nt,nt
O=C(NCC1CCCO1)C(c1ccc(F)cc1)N(C(=O)Cn1nnc(-c2ccc(F)cc2)n1)c1cccc(O)c1 (stereo not drawn),-5.7,-4.0,i,-1.6,-1.0,i,0.0
COC(=O)CC1Nc2ccccc2SC1=O (stereo not drawn),-0.3,4.2,i,-2.5,-1.6,i,0.0
Cc1ccccc1-n1c(=O)n(Cc2ccc(C(=O)O)cc2)c(=O)c2[nH]cnc21,-0.6,0.2,i,-3.6,-4.2,nt,nt
CCCC(c1nnnn1C(C)(C)C)N1CCN(C(=O)c2ccco2)CC1 (stereo not drawn),-5.2,6.3,+,3.7,-6.9,i,0.4
CCC(CC)C(=O)c1c[nH]c(C(=O)N2CCN(c3ccccc3)CC2)c1,-2.2,3.5,i,-2.9,-1.6,nt,nt
Cc1nc(SCC(=O)N(C)C2(C#N)CCCCC2)c2ccccc2n1,nt,2.1,i,11.3,11.3,i,3.9
